In brackets after ≈: the same amount, converted by molar mass. Activity calls are given as the source filed them.
What was measured:
[1] = Water solubility of the compound; type: ADME; details: for S: buffer; for solubility: water, read-out: S
Mus musculus [2] = assay: percent T / C values ([…] / control) against P388 murine leukemia cells at 40 mg/kg dose; type: functional
Procedure, shortened: (§1)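 CDF1 mice over 18 g implanted iv with 10^6 P388 leukemia cells on day 0 and randomized. Single ip dose on day 1, chosen from 2.5, 10, 40 or 160 mg/kg. Survival and clinical signs followed daily; weights taken days 1, 4 and 8. T/C% is median survival of treated over control × 100; 125-175% is the minimum activity level.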

Mus musculus [3] = assay: compound was tested in vivo for inhibition of P388 murine leukemia cells after iv / ip administration.; type: functional; procedure, shortened: as §1
L1210 = assay: In vitro cytotoxic activity against murine L1210 leukemia cells.; type: functional, cell-based, Mus musculus
Procedure, shortened: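 Murine L1210 leukemia cells grown in RPMI 1640 with 10% heat-inactivated horse serum at 37 °C, 5% CO2, used within 40 passages (doubling time 8-10 h). Exponentially growing cells (1.5 × 10^5/well) exposed to a concentration range for 48 h, then counted electronically.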

DNA topoisomerase II [4] = biological target: T1, DNA topoisomerase II (Homo sapiens, UniProt P11388+Q02880); assay: Concentration of compound at which inhibitory activity detected against DNA topoisomerase II; type: protein assay, Drosophila melanogaster
Mus musculus [5] = assay: compound was tested in vivo for inhibition of P388 murine leukemia cells after iv / ip administration at 40 mg/ kg; NA indicates inactive; type: functional, organism-based; parameters: dose 40 mg/ kg
Procedure, shortened: (§2)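 P388 leukemia cells (10^6/mouse) implanted iv in CDF1 mice (>18 g) on day 0. After randomization, single ip dose on day 1 from the series 2.5, 10, 40, 160 mg/kg. Daily clinical checks and death recorded, weights on days 1, 4, 8. Activity scored as median survival treated/control ×100 (T/C, %), with 125–175% as minimum activity (NCI criteria).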

[6] = in vitro inhibitory activity against tubulin polymerization.; parameters: species or system Ovis aries
DNA topoisomerase II [7] = biological target: T1, DNA topoisomerase II; assay: In vitro inhibitory activity against DNA topoisomerase II; type: protein assay, Drosophila melanogaster
Mus musculus [8] = assay: percent T / C values ([…] / control) against P388 murine leukemia cells at 160 mg/kg dose; type: functional; procedure, shortened: as §1
[9] = Water solubility of the compound; insoluble; type: ADME; details: buffer
Mus musculus [10] = assay: Compound was tested in vivo for inhibition of P388 murine leukemia cells after iv / ip administration at 40 mg/ kg; NA indicates inactive; type: functional, organism-based; parameters: dose 40 mg/ kg; procedure, shortened: as §2
[11] = Mus musculus, P388, read-out: ED50

In the case of COc1cc([C@@H]2c3cc4c(cc3[C@@H](OC3CC(N(C)C)C5OC(C)OCC5O3)[C@H]3COC(=O)[C@H]23)OCO4)cc(OC)c1O (stereo in doubt; 28), the S [1] is reported as 24 mg/mL, the T/C max (Mus musculus [2]; 40 mg/kg) is reported as 243% and the ED50 (Mus musculus [3]) is reported as 1.7 mg/kg. The IC50 (L1210; l1210) was 110 nM and the EC50 (DNA topoisomerase II [4]) was > 100000 nM.
In the case of COc1cc([C@@H]2c3cc4c(cc3[C@@H](OC3CC(N)C(O)C(CN)O3)[C@H]3COC(=O)[C@H]23)OCO4)cc(OC)c1O (stereo partly specified), the solubility [1] is reported as 42 mg/mL (≈ 77.1 mM), the ED50 (Mus musculus [5]) is reported as “inactive” and the IC50 (L1210; Mus musculus, L1210) is reported as 210 nM. The EC50 (DNA topoisomerase II [4]) was > 100000 nM and the IC50 [6] was 11000 nM.
With COc1cc([C@@H]2c3cc4c(cc3C(OC3OC5COC(C)OC5C(O)C3N(C)C)C3COC(=O)[C@@H]32)OCO4)cc(OC)c1O (stereo partly specified) the solubility [1] was 15 mg/mL (≈ 24.4 mM) and the EC50 (DNA topoisomerase II [7]) was 56000 nM.
COc1cc([C@@H]2c3cc4c(cc3[C@@H](OC3CC(N(C)C)C5OC(C)OCC5O3)[C@H]3COC(=O)[C@H]23)OCO4)cc(OC)c1O (stereo in doubt; 29) gave a solubility [1] of 26 mg/mL (≈ 43.4 mM), a T/C max (Mus musculus [2]; 40 mg/kg) of 257% and an ED50 (Mus musculus [3]) of 5 mg/kg. For the same compound, the IC50 (L1210; Mus musculus, L1210) was 90 nM, the EC50 (DNA topoisomerase II [4]) was > 100000 nM and the IC50 [6] was > 50000 nM.
In the case of COc1cc([C@@H]2c3cc4c(cc3[C@@H](O[C@@H]3CC(N)C5OC(C)OCC5O3)[C@H]3COC(=O)[C@H]23)OCO4)cc(OC)c1O (stereo partly specified), the solubility [1] is reported as 10 mg/mL (≈ 17.5 mM), the ED50 (Mus musculus [5]) is reported as “inactive” and the IC50 (L1210; Mus musculus, L1210) is reported as 1300 nM. For the same compound, the EC50 (DNA topoisomerase II [4]) was > 100000 nM and the IC50 [6] was > 50000 nM.
In the case of COc1cc([C@@H]2c3cc4c(cc3CC3COC(=O)[C@@H]32)OCO4)cc(OC)c1O (stereo partly specified), the IC50 [6] is reported as 13000 nM.
For COc1cc([C@@H]2c3cc4c(cc3[C@@H](OC3CC(N)C5OC(C)OCC5O3)[C@H]3COC(=O)[C@H]23)OCO4)cc(OC)c1O (stereo in doubt; 27), the S [1] was 9 mg/mL, the T/C max (Mus musculus [2]) was 193% and the ED50 (Mus musculus [3]) was 1.7 mg/kg. The IC50 (L1210; l1210) was 70 nM, the EC50 (DNA topoisomerase II [4]) was > 100000 nM and the IC50 [6] was > 50000 nM.
COc1cc([C@@H]2c3cc4c(cc3[C@@H](OC3CC(N)C5OC(C)OCC5O3)[C@H]3COC(=O)[C@H]23)OCO4)cc(OC)c1O (stereo in doubt; 17) gave a solubility [1] of 11 mg/mL (≈ 19.2 mM), a T/C max (Mus musculus [8]) of 300% and an ED50 (Mus musculus [3]) of 5 mg/kg. The IC50 (L1210; l1210) was 230 nM, the EC50 (DNA topoisomerase II [4]) was > 100000 nM and the IC50 [6] was > 10000 nM.
With COc1cc([C@@H]2c3cc4c(cc3[C@@H](OC3CC(NCCN)C5OC(C)OCC5O3)[C@H]3COC(=O)[C@H]23)OCO4)cc(OC)c1O (stereo partly specified) the solubility [1] was 40 mg/mL (≈ 65.1 mM), the ED50 (Mus musculus [5]) was “inactive” and the IC50 (L1210; Mus musculus, L1210) was 1700 nM. The EC50 (DNA topoisomerase II [4]) was > 100000 nM and the IC50 [6] was > 10000 nM.
COc1cc([C@@H]2c3cc4c(cc3[C@H](O)[C@H]3COC(=O)[C@H]23)OCO4)cc(OC)c1OC [PODOFILOX] gave an IC50 [6] of 3000 nM.
For COc1cc([C@@H]2c3cc4c(cc3[C@@H](OC3CC(NCC#N)C5OC(C)OCC5O3)[C@H]3COC(=O)[C@H]23)OCO4)cc(OC)c1O (stereo partly specified), the T/C max (Mus musculus [8]) was 186%, the S [9] was “Insoluble” and the ED50 (Mus musculus [3]; [11]) was 20 mg/kg. The IC50 (L1210; Mus musculus, L1210) was 2000 nM, the EC50 (DNA topoisomerase II [4]) was > 1000 nM and the IC50 [6] was > 100000 nM.
In the case of COc1cc([C@@H]2c3cc4c(cc3[C@@H](OC3CC(N5CCOCC5)C5OC(C)OCC5O3)[C@H]3COC(=O)[C@H]23)OCO4)cc(OC)c1O (stereo partly specified), the ED50 (Mus musculus [10]) is reported as “inactive”, the S [9] is reported as “Insoluble” and the IC50 (L1210; Mus musculus, L1210) is reported as > 1000 nM. For the same compound, the EC50 (DNA topoisomerase II [4]) was > 1000 nM.
In the case of COc1cc([C@@H]2c3cc4c(cc3[C@@H](OC3CC(N)C(O)C(C)O3)[C@H]3COC(=O)[C@H]23)OCO4)cc(OC)c1O (stereo partly specified), the solubility [1] is reported as 13 mg/mL (≈ 24.5 mM), the ED50 (Mus musculus [5]) is reported as “inactive” and the IC50 (L1210; Mus musculus, L1210) is reported as 12000 nM. For the same compound, the EC50 (DNA topoisomerase II [4]) was 5600 nM and the IC50 [6] was > 10000 nM.
COc1cc([C@@H]2c3cc4c(cc3[C@@H](O[C@@H]3O[C@@H]5CO[C@@H](C)O[C@H]5[C@H](O)[C@H]3O)[C@H]3COC(=O)[C@H]23)OCO4)cc(OC)c1O [ETOPOSIDE] gave an S [1] of 0.01 mg/mL, a T/C max (Mus musculus [8]) of 242% and an ED50 (Mus musculus [3]; [11]) of 5 mg/kg. The IC50 (L1210; Mus musculus, L1210) was 200 nM.

From ChEMBL document CHEMBL1131312 (J Med Chem, 1998)
